Consider 17 compounds from ChEMBL document CHEMBL3627648, “Synthesis and biochemical evaluation of benzoylbenzophenone thiosemicarbazone analogues as potent and selective inhibitors of cathepsin L” (Bioorg Med Chem, 2015).

Calls of active or inactive are those of the source. The calls are words filed in the database; no cut-off is given here.

Series [1] concerns MDA-MB-231. The experiment in a line: Antimigrative activity in human MDA-MB-231 cells at 25 uM after 24 hrs by inverted microscopic analysis. It counts as functional. The settings on record: MDA-MB-231, 24 h. The essentials:
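Transwell migration of MDA-MB-231 cells, run as for invasion but on 8 µm pore inserts without Matrigel. Each insert held 50,000 cells in DMEM with 25 µM compound and 2% DMSO, with 10% FBS DMEM below. After 24 h at 37 °C, cells were fixed, stained and counted by microscope. Values were normalised to the DMSO vehicle; triplicate.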

Series [2] has as its system MDA-MB-231. The experiment in a line: Antiinvasive activity in human MDA-MB-231 cells at 25 uM after 24 hrs by inverted microscopic analysis. It counts as functional. The note with it: for inhibition at 25 µM: MDA-MB-231, 24 h. The essentials: (§1)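 MDA-MB-231 cells at 80% confluence, 50,000 per Matrigel-coated insert (8 µm PET membrane) in DMEM with 10 or 25 µM compound and 2% DMSO. The lower chamber held DMEM with 10% FBS as chemoattractant. After 24 h at 37 °C in 5% CO2, invaded cells were methanol-fixed, Diff-stained and counted by hand in ten fields at 40x. Values were normalised to the 2% DMSO vehicle; triplicate.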

The test system of series [3] is MDA-MB-231. Description: Antiinvasive activity in human MDA-MB-231 cells at 10 uM after 24 hrs by inverted microscopic analysis. It counts as functional. The settings on record: MDA-MB-231, 24 h. The essentials:
as §1

Series [4] is described as follows: Antiinvasive activity in human PC3-ML cells at 5 uM after 24 hrs by microscopic analysis. In kind it is functional. The method, boiled down: (§2)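 PC-3ML cells, a metastatic PC-3 subline, were seeded in serum-free medium into Matrigel-coated invasion inserts, with 10% FBS medium in the bottom chamber. At 24 h, cells that reached the membrane underside were stained and counted by microscope. Mean and standard error come from 3-5 independent experiments.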

Series [5] is described as follows: Antiinvasive activity in human PC3-ML cells at 1 uM after 24 hrs by microscopic analysis. In kind it is functional. The essentials: as §2
The target in series [6] is T1, Procathepsin L (Homo sapiens, UniProt P07711). The experiment in a line: Inhibition of human liver cathepsin L using Z-FR-AMC as substrate measured every 15 sec for 5 mins by fluorescence assay.
Target sequence in this assay (P07711 whole entry): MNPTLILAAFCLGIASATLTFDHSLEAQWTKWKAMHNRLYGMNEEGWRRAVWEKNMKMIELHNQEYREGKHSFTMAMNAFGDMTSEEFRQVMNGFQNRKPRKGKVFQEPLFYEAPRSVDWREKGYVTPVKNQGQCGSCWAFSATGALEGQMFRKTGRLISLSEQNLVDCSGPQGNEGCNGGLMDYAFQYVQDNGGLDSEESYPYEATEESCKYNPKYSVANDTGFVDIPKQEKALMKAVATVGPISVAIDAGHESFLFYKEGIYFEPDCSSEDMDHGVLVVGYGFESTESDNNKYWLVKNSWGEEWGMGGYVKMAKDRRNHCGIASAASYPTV
Series [7] has as its target Cathepsin B (Homo sapiens, UniProt P07858). The experiment in a line: Inhibition of human liver cathepsin B using Z-RR-AMC as substrate after 5 mins by fluorescence assay. The method, boiled down:
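Human liver cathepsin B (1 nM) was pre-incubated 5 min at 37 °C with inhibitor (final 10 µM to 10 pM). Substrate was 60 µM Z-RR-AMC in 120 mM sodium potassium phosphate pH 6.0 with 1 mM EDTA, 3 mM DTT, 0.01% Brij 35 and 2% DMSO. AMC fluorescence (ex 355/em 460 nm) was read for 5 min at 37 °C.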

Series [8] concerns HUVEC. The experiment in a line: Cytotoxicity against HUVEC cells after 48 hrs by SRB assay. It counts as cell-based. The settings on record: human. The essentials: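 SRB growth assay: HUVECs (pooled donors, passage ≤5) plated at 9,000 cells/well for 24 h, then exposed to ten-fold serial dilutions for 48 h. Cells were TCA-fixed and stained with 0.4% SRB, and absorbance read at 540 nm normalised to 630 nm.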
For orientation: In SRB staining, fixed cells bind dye roughly in proportion to their protein.

Series [9] can be described thus: Antiinvasive activity in human PC3-ML cells at 25 uM after 24 hrs by microscopic analysis. It counts as functional. The method, boiled down:
as §2

Series [10] is described as follows: Antiinvasive activity in human PC3-ML cells at 10 uM after 24 hrs by microscopic analysis. In kind it is functional. The method, boiled down: as §2
Series [11] in a line: Antitumor activity against C3H mouse derived mammary cancer cells implanted in CDF1 mouse assessed as time taken for tumors to reach 500 mm'3 at 20 mg/kg, ip administered 5 consecutive days starting either on day of tumor implantation or when tumors reached 200 mm'3 (reference value: 20.1 +/- 0.6 days). It counts as functional, Cancer cell lines. The essentials: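 Female CDF1 mice, 10-14 weeks old, had minced C3H mammary carcinoma tissue (5-10 µl) implanted in the right rear foot. Dosing was 20 mg/kg i.p. at 0.02 ml/g, dissolved in Tween80 and diluted to 10% with saline, given daily for 5 days. Tumour volume was followed daily to find days to reach 500 mm3. Groups had 5-8 mice; mean ±1 S.E.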

Series [12] has as its system Mus musculus. The experiment in a line: Toxicity in C3H mouse derived mammary cancer cells implanted CDF1 mouse assessed as drug tolerability at 20 mg/kg, ip administered 5 consecutive days starting either on day of tumor implantation or when tumors reached 200 mm'3. It counts as organism-based, Cancer cell lines. The note with it: in vivo.
The target in series [13] is T1, Procathepsin L. Description: Inhibition of human liver cathepsin L using Z-FR-AMC as substrate at 10000 nM measured every 15 sec for 5 mins by fluorescence assay. The method, boiled down: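 Human liver cathepsin L (1 nM) was pre-incubated 5 min at 25 °C with 10 µM inhibitor or vehicle. Substrate was 50 µM Z-FR-AMC in 100 mM NaOAc pH 5.5 with 1 mM EDTA, 3 mM DTT, 0.01% Brij 35 and 2% DMSO.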
Target sequence in this assay (P07711 114-333 limits assumed): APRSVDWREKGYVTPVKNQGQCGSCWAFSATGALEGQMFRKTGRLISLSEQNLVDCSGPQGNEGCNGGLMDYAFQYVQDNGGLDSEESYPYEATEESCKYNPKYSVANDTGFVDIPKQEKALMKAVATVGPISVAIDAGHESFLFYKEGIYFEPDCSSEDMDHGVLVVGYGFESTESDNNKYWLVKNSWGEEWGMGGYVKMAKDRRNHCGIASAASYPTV

In general, inhibition refers to the percentage by which the read-out fell short of the control. Usually IC50 stands for the concentration that gives 50% inhibition. Lower therefore signals greater potency in that assay. What is called GI50 is the concentration giving 50% growth inhibition. Lower therefore signals greater sensitivity of the cells.

For `NC(=S)N/N=C(\c1ccc(F)cc1)c1cccc(C(=O)c2ccc(F)cc2)c1`, the results for the inhibition at 25 µM in [1] and in series [2] were > 50% and 60%, respectively. Besides, the inhibition at 10 µM in series [3] came to 15%. In addition, the inhibition at 5 µM in series [4] amounted to 92%. In series [5], this compound came in with an inhibition at 1 µM of 59%. Besides, the IC50 in series [6] was 0.0144 µM; in series [7] it was > 10 µM. Further, the GI50 in series [8] was > 126 µM.

With `NC(=S)N/N=C(\c1ccc(O)cc1)c1cccc(C(=O)c2ccc(O)cc2)c1`, the IC50 in series [6] is 0.34 µM; in series [7] it was > 10 µM.

Regarding `NC(=S)N/N=C(\c1ccccc1)c1cc(C(=O)c2ccccc2)cc(C(=O)c2ccccc2)c1`, the concentration for half-maximal inhibition (IC50) was 0.056 µM in [6] and > 10 µM in [7].

Turning to `Cc1cccc(C(=O)c2cccc(/C(=N/NC(N)=S)c3cccc(C)c3)c2)c1`, the values for the IC50 in series [6] and in series [7] were 0.654 µM and > 10 µM, respectively.

With `NC(=S)N/N=C(\c1ccccc1)c1cccc(C(=O)c2ccccc2)c1`, the inhibition at 25 µM came out at 80% in series [1], 30% in [2] and 53% in [9]. In addition, at 10 µM the inhibition in series [10] was 37%. Moreover, the IC50 is 0.00985 µM in [6] and > 10 µM in [7]. For the same compound, the Time in [11] worked out at 22.1 days. This compound yielded a GI50 in series [8] of 53.3 µM. Also, in series [12], the Activity entry is recorded as “Non-toxic”.

`NC(=S)N/N=C(\c1cccc(Br)c1)c1cc(O)cc(C(=O)c2cccc(Br)c2)c1`: the values for the IC50 in [6] and in series [7] were 10 µM and > 10 µM, respectively. In series [13], this compound displayed an inhibition of 56.9%.

On to `COc1cccc2c1C(=O)c1c(O)c3c(c(O)c1C2=O)C[C@@](O)(C(=O)CO)C[C@@H]3O[C@H]1C[C@H](N)[C@H](O)[C@H](C)O1` [DOXORUBICIN], for which halving of growth in series [8] (GI50) required 0.0268 µM. This counts as double-digit nanomolar.

Regarding `NC(=S)N/N=C(\c1cccc(O)c1)c1cc(Br)cc(C(=O)c2cccc(O)c2)c1`, the IC50 is 0.0716 µM in [6] and > 10 µM in series [7]. This compound also returned a GI50 in series [8] of 13.3 µM.

In the case of `COc1ccc(C(=O)c2cccc(/C(=N/NC(N)=S)c3ccc(OC)cc3)c2)cc1`, the IC50 in series [6] is 5.12 µM; in series [7], > 10 µM.

Turning to `CC(=O)O[C@H]1C(=O)[C@@]2(C)[C@H]([C@H](OC(=O)c3ccccc3)[C@]3(O)C[C@H](OC(=O)[C@H](O)[C@@H](NC(=O)c4ccccc4)c4ccccc4)C(C)=C1C3(C)C)[C@]1(OC(C)=O)CO[C@@H]1C[C@@H]2O` [PACLITAXEL], halving of growth in [8] (GI50) required 0.00148 µM.

In series [3], `CC(C)C[C@H](NC(=O)[C@@H]1O[C@H]1C(=O)O)C(=O)NCCCCN=C(N)N` had an inhibition at 10 µM of 60%.

As for `NC(=S)N/N=C(\c1ccc(Br)cc1)c1cccc(/C(=N/NC(N)=S)c2ccc(Br)cc2)c1`, the IC50 in series [6] and in series [7] was > 10 µM each time.

As for `NC(=S)N/N=C(\c1ccccc1)c1cccc(C(O)c2ccccc2)c1` (stereo not given), the IC50 in series [6] is 0.0238 µM; in [7], > 10 µM.

For the compound `CC(C)Oc1ccc(C(=O)c2cccc(/C(=N/NC(N)=S)c3ccc(OC(C)C)cc3)c2)cc1`, the IC50 in series [6] and in series [7] was > 10 µM in each case.

`NC(=S)N/N=C(\c1cc(Br)cc(C(=O)c2ccccc2F)c1)c1ccccc1F`: the inhibition at 25 µM in series [1] was > 50%. Besides, the inhibition result in series [2] is “Active”. Further, in [3], the inhibition at 10 µM came to 70%. For the same compound, the figures for the IC50 in series [6] and in series [7] were 0.00812 µM and > 10 µM, respectively. Also, the GI50 in [8] is > 85.9 µM.

With `NC(=S)N/N=C(\c1ccc(Br)cc1)c1cccc(C(=O)c2ccc(Br)cc2)c1`, the IC50 is 1.52 µM in series [6] and > 10 µM in [7].

For `NC(=S)N/N=C(\c1cccc(Br)c1)c1cc(Br)cc(C(=O)c2cccc(Br)c2)c1`, the IC50 in series [6] is 10.3 µM; in series [7], > 10 µM.
